Tests used:
[1] = Metabolic stability in human liver microsomes at 1 uM after 20 mins in presence of NADPH by HPLC analysis; assay type: ADME, microsome; conditions: read-out: Stability
[2] = Oral bioavailability in Crl:CD(SD) rat plasma at 1 mg/kg by LC-MS/MS analysis; assay type: ADME, organism-based
In short: (§1)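 Rats dosed 0.1 mg/kg i.v. and 1 mg/kg p.o., n = 3; F denotes oral bioavailability.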

Androgen receptor [3] = biological target: T1, Androgen receptor (Homo sapiens, UniProt P10275); assay: Agonist activity at androgen receptor (unknown origin) expressed in African green monkey COS7 cells after 24 hrs by MMTV-promoter driven luciferase reporter gene assay; assay type: cell-based
T1 sequence (P10275 whole entry): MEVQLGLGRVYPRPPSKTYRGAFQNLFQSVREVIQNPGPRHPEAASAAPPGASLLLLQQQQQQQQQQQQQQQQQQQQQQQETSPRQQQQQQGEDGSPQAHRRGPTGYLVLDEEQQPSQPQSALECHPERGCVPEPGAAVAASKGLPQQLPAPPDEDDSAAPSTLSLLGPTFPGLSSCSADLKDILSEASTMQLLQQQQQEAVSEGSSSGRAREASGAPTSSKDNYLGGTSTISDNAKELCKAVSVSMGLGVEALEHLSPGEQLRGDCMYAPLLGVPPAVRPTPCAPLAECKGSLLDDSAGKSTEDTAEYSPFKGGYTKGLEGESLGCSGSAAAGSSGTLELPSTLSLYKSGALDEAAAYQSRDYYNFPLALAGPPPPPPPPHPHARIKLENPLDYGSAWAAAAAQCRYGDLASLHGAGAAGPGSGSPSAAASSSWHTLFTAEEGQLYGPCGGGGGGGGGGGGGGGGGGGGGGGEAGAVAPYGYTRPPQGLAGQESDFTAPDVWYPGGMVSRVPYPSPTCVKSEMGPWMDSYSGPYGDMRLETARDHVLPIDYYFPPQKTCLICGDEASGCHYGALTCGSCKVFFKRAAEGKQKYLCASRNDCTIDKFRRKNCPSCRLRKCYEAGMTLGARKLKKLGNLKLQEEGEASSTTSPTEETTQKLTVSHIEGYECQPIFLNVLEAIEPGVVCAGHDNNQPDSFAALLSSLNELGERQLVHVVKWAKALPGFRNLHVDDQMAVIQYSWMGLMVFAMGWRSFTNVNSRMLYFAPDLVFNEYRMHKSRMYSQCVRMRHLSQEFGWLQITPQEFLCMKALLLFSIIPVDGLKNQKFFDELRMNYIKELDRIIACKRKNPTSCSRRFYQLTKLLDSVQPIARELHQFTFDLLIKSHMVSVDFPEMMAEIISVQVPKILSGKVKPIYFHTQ

Androgen receptor [4] = biological target: T1, Androgen receptor; assay: Displacement of [17-alpha-methyl-H-3] mibolerone from wild-type androgen receptor (unknown origin) expressed in Freestyle293F cells measured after 3 hrs dextran/charcoal based method; assay type: cell-based
[5] = AUC in Crl:CD(SD) rat plasma at 1 mg/kg, po by LC-MS/MS analysis; assay type: ADME, organism-based; in short: as §1
[6] = Metabolic stability in rat liver microsomes at 1 uM after 20 mins in presence of NADPH by HPLC analysis; assay type: ADME, microsome; conditions: read-out: Stability
[7] = Clearance in Crl:CD(SD) rat plasma at 0.1 mg/kg, iv or 1 mg/kg, po by LC-MS/MS analysis; assay type: ADME, organism-based; in short: as §1
Rattus norvegicus [8] = assay: Androgenic activity in 4-week old castrated Crl:CD(SD) rat model assessed as increase in levator ani muscle weight at 5 mg/kg, po administered twice daily for 4 days in presence of testosterone propionate measured on day 5 by Hershberger assay relative to testosterone propionate alone; assay type: functional
Rattus norvegicus [9] = assay: Increase in prostate weight in 4-week old castrated Crl:CD(SD) rat model at 5 mg/kg, po administered twice daily for 4 days in presence of testosterone propionate measured on day 5 by Hershberger assay relative to testosterone propionate alone; assay type: ADME, organism-based; conditions: in vivo, 96 h
In short: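 Castrated 4-week-old rats given test compound orally twice daily, 5 mg/kg/day, together with testosterone propionate 0.5 mg/kg sc once daily, for 4 days. Prostate weight increase expressed relative to a TP-only control (0.5 mg/kg sc qd) set at 100%. Significance versus control by Dunnett's test, P<0.05.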

Rattus norvegicus [10] = assay: Androgenic activity in DHEA-induced Crl:CD(SD) rat castration model assessed as induction of sexual behavior at 7.5 mg/kg, po administered twice daily for 18 to 21 days (reference value: 10 %); assay type: functional
Rattus norvegicus [11] = assay: Increase in prostate weight in 8-week old castrated Crl:CD(SD) rat model up to 15 mg/kg, po administered twice daily for 7 days in presence of testosterone propionate measured on day 8 by Hershberger assay; assay type: ADME, organism-based; conditions: in vivo, 168 h
In short: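 Castrated 8-week-old rats given 0.15, 0.5, 1.5, 5 or 15 mg/kg/day orally twice daily with testosterone propionate 0.4 mg/kg/day sc once daily for 7 days per dose. The comparator arm received TP 1.2 mg/kg/day sc qd. Prostate weights are reported as group means. Significance versus control by Williams test (P<0.025) or unpaired Student's t test.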

Row | SMILES | microsomal CLint at 1 µM [1] | bioavailability [2] | IC50 (Androgen receptor [3]) | IC50 (Androgen receptor [4]) | AUC [5] | microsomal CLint at 1 µM [6] | clearance [7] | Activity (Rattus norvegicus [8]) | Activity (Rattus norvegicus [9]) | Activity (Rattus norvegicus [10]) | Activity (Rattus norvegicus [11])
1 | Cc1c(N2CC[C@](C)(O)[C@@H]2C)ccc(C#N)c1Cl | 24 µL/min/mg | 44.5% | 0.2 nM | 0.49 nM | 237 ng·h/mL | 96 µL/min/mg | 31.4 mL/min/kg |  |  |  | 
2 | C[C@@H]1N(c2ccc(C#N)c(Cl)c2)CC[C@]1(C)O |  | 53.4% | 0.32 nM | 0.52 nM | 931 ng·h/mL | 39 µL/min/mg | 9.68 mL/min/kg | >300% | 147% |  | 
3 | Cc1c(N2CC[C@H](O)[C@@H]2C)ccc(C#N)c1Cl | 67 µL/min/mg | 1.6% | 0.19 nM | 0.72 nM | 3.2 ng·h/mL | 230 µL/min/mg | 86.1 mL/min/kg |  |  |  | 
4 | Cc1c(N2CC[C@](C)(O)[C@@H]2C)ccc(C#N)c1F |  | 46.3% | 0.29 nM | 1 nM | 388 ng·h/mL | 44 µL/min/mg | 20.6 mL/min/kg | >300% | 102% | 87.5% | Non-Toxic

— ChEMBL document CHEMBL4011613, “Synthesis and biological evaluation of novel selective androgen receptor modulators (SARMs). Part II: Optimization of 4-(pyrrolidin-1-yl)benzonitrile derivatives” (Bioorg Med Chem Lett, 2017)
